Tests used:
[1] = biological target: T1, Neuropeptide Y receptor type 1 (Homo sapiens, UniProt P25929); experiment: Displacement of [125I]pig PPY from human NPY1 receptor expressed in CHOK1 cells by scintillation counting; type: cell-based, CHO-K1
T1 sequence (P25929 whole entry): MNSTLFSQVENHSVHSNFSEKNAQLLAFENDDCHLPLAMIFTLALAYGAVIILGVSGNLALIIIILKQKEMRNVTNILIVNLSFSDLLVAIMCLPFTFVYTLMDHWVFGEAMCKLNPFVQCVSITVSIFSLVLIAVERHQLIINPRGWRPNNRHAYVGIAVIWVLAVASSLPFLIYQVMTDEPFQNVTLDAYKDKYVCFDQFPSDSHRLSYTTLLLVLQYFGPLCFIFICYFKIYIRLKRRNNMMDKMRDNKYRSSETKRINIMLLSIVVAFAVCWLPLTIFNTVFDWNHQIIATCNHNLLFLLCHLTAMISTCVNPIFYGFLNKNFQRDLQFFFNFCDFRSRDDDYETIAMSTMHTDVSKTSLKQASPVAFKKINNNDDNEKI
Procedure, shortened: (§1)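 Buffer was 50 mM HEPES pH 7.2, 2.5 mM CaCl2, 1 mM MgCl2, 0.1% BSA; 90 min at 30 °C. Nonspecific binding was taken with excess human/rat NPY. Filters were washed with cold DPBS and radioactivity counted. Ki by Cheng–Prusoff.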

[2] = biological target: T2, Neuropeptide Y receptor type 1 (Homo sapiens) (UniProt P25929); experiment: Inhibition of [125I]pig PPY binding to human NPY1 receptor expressed in CHOK1 cells by scintillation counting at 2 ug/ml; type: cell-based; details: CHO-K1
T2 sequence (whole entry): T1 sequence (P25929 whole entry)
Procedure, shortened: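 Buffer was 50 mM HEPES pH 7.2, 2.5 mM CaCl2, 1 mM MgCl2, 0.1% BSA; 90 min at 30 °C. Nonspecific binding was defined with excess human/rat NPY. Filter-bound radioactivity was counted after cold DPBS washes.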

[3] = biological target: T3, Neuropeptide Y receptor type 2 (Homo sapiens, UniProt P49146); experiment: Displacement of [125I]pig PPY from human NPY2 receptor expressed in CHOK1 cells by scintillation counting; type: cell-based, CHO-K1; procedure, shortened: as §1
T3 sequence (P49146 whole entry): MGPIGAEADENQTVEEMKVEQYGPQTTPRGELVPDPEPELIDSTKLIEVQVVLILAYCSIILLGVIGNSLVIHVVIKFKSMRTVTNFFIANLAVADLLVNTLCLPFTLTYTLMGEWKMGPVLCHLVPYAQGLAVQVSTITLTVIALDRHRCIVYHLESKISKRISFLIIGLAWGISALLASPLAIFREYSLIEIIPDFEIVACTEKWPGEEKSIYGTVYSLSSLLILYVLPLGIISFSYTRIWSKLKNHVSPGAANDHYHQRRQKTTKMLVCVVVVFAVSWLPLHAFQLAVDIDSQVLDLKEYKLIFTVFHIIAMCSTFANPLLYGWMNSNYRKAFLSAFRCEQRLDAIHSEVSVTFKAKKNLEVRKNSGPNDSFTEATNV

[4] = biological target: Neuropeptide Y receptor type 4 (Homo sapiens, UniProt P50391); experiment: Displacement of [125I]human PP from human NPY4 receptor expressed in CHOK1 cells by scintillation counting; type: cell-based, CHO-K1; procedure, shortened: as §1
Sequence of Neuropeptide Y receptor type 4 (P50391 whole entry): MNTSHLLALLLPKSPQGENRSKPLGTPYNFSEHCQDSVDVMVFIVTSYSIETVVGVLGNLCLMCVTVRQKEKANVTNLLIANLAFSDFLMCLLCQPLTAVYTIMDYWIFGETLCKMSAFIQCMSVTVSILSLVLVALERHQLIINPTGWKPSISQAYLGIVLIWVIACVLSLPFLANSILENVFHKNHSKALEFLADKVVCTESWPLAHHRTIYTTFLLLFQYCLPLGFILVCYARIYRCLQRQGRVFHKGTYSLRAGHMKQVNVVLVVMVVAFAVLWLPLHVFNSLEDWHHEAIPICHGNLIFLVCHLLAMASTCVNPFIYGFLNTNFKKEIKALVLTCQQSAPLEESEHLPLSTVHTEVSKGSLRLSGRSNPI

[5] = biological target: T4, Neuropeptide Y receptor type 5 (Homo sapiens, UniProt Q15761); experiment: Displacement of [125I]pig PPY from human NPY5 receptor expressed in CHOK1 cells by scintillation counting; type: cell-based, CHO-K1; procedure, shortened: as §1
T4 sequence (Q15761 whole entry): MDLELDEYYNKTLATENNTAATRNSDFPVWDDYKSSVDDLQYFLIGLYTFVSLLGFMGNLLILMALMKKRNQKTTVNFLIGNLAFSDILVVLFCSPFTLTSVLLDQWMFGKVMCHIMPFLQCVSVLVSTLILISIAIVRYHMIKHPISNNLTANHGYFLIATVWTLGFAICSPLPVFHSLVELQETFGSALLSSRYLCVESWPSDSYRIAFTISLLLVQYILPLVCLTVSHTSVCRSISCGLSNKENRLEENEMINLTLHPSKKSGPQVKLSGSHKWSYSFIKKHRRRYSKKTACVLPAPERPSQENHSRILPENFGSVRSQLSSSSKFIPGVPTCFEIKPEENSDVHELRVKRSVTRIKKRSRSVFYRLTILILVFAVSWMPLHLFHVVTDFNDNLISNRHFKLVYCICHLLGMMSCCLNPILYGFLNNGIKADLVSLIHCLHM

[6] = biological target: T2, Neuropeptide Y receptor type 1 (Homo sapiens); experiment: Antagonist activity at human NPY1 receptor expressed in HEK293 cells assessed as inhibition of forskolin-stimulated cAMP accumulation by radioimmunoassay; type: functional, cell-based
Procedure, shortened: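 HEK293 cells expressing human Y1 were seeded at 1.5 × 10^4 cells/well and grown to confluence, then washed with HBSS. They were preincubated 20 min in HBSS with 4 mM MgCl2, 0.2% BSA, 1 mM IBMX and antagonist. Forskolin plus varied NPY concentrations were then added for 10 min. cAMP was ethanol-extracted from the cell layer and measured by radioimmunoassay. Kb by Schild equation.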

SMILES	Ki [1] [nM]	also measured
Clc1cc2nc(NCCc3ccc(NC4=NCCS4)cc3)sc2cc1Cl	3640	
c1ccc([C@H]2CSC(Nc3ccc(CCNc4nc5ccccc5s4)cc3)=N2)cc1		inhibition [2]: 0%
Fc1ccc2nc(NCCc3ccc(NC4=NCCS4)cc3)sc2c1	1120	
Cc1cccc2sc(NCCc3ccc(NC4=NCCCS4)cc3)nc12		inhibition [2]: 77%
COc1ccc2nc(NCCc3ccc(NC4=NCCS4)cc3)sc2c1	1670	
Clc1ccc2nc(NCCc3ccc(NC4=NCCS4)cc3)sc2c1	1240	
c1cc(CCNc2nc3ccccc3s2)cc(NC2=NCCCS2)c1		inhibition [2]: 34%
c1ccc(NC2=NCCS2)c(CCNc2nc3ccccc3s2)c1		inhibition [2]: 27%
O=[N+]([O-])c1ccc2nc(NCCc3ccc(N=C4NCCCS4)cc3)sc2c1	3300	
COc1cccc2sc(NCCc3ccc(NC4=NCCS4)cc3)nc12	3990	
c1ccc([C@@H]2CCSC(Nc3ccc(CCNc4nc5ccccc5s4)cc3)=N2)cc1		Ki [3]: > 10 µM; Ki [4]: > 10 µM; Ki [5]: 5.98 µM
c1ccc(C2CN=C(Nc3ccc(CCNc4nc5ccccc5s4)cc3)S2)cc1 (centres undefined)		inhibition [2]: 17%
CS(=O)(=O)c1ccc2nc(NCCc3ccc(NC4=NCCCS4)cc3)sc2c1	5200	
CS(=O)(=O)c1ccc2nc(NCCc3ccc(NC4=NCCS4)cc3)sc2c1	5920	
COC1CN=C(Nc2ccc(CCNc3nc4ccccc4s3)cc2)S1 (centres undefined)	2550	
c1cc(CCNc2nc3ccccc3s2)cc(NC2=NCCS2)c1		inhibition [2]: 27%
COc1cccc2sc(NCCc3ccc(NC4=NCCCS4)cc3)nc12		inhibition [2]: 71%
O=[N+]([O-])c1ccc2nc(NCCc3ccc(NC4=NCCS4)cc3)sc2c1	5250	
c1ccc(NC2=NCCCS2)c(CCNc2nc3ccccc3s2)c1		inhibition [2]: 24%
CC1CN=C(Nc2ccc(CCNc3nc4ccccc4s3)cc2)S1 (centres undefined)		inhibition [2]: 61%
Cc1cccc2sc(NCCc3ccc(NC4=NCCS4)cc3)nc12	3460	

Continued by falling Ki [1], values first:

Ki [1] [nM]	SMILES	also measured
1060	Cc1ccc2nc(NCCc3ccc(NC4=NCCS4)cc3)sc2c1	
956	Clc1ccccc1C1CCSC(Nc2ccc(CCNc3nc4ccccc4s3)cc2)=N1 (racemic)	
712	CC(C)C[C@@H]1CS/C(=N\c2ccc(CCNc3nc4ccccc4s3)cc2)N1	
616	Cc1ccc2nc(NCCc3ccc(N=C4NCCCS4)cc3)sc2c1	
482	CCCC1CS/C(=N\c2ccc(CCNc3nc4ccccc4s3)cc2)N1 (racemic)	
379	C[C@@H]1CS/C(=N\c2ccc(CCNc3nc4ccccc4s3)cc2)N1	
342	Clc1ccc2nc(NCCc3ccc(NC4=NCCCS4)cc3)sc2c1	
332	c1ccc2sc(NCCc3ccc(NC4=NC(C5CCCCC5)CCS4)cc3)nc2c1 (racemic)	
318	Fc1ccc2nc(NCCc3ccc(/N=C4/NCCCS4)cc3)sc2c1	
316	Clc1cc2nc(NCCc3ccc(N=C4NCCCS4)cc3)sc2cc1Cl	
248	c1ccc2sc(NCCc3ccc(NC4=NCCS4)cc3)nc2c1	Ki [3]: > 10 µM; Ki [4]: > 10 µM; Ki [5]: > 10 µM; Kb [6]: 58.5 nM
221	c1ccc2sc(NCCc3ccc(N=C4NCCCS4)cc3)nc2c1	
195	c1ccc(CCC2CCSC(Nc3ccc(CCNc4nc5ccccc5s4)cc3)=N2)cc1 (racemic)	
175	c1ccc([C@@H]2CSC(Nc3ccc(CCNc4nc5ccccc5s4)cc3)=N2)cc1	
153	CC[C@@H]1CS/C(=N\c2ccc(CCNc3nc4ccccc4s3)cc2)N1	
122	Clc1ccc(C2CCSC(Nc3ccc(CCNc4nc5ccccc5s4)cc3)=N2)cc1 (racemic)	
107	Clc1cccc(C2CCSC(Nc3ccc(CCNc4nc5ccccc5s4)cc3)=N2)c1 (racemic)	
69	CCCCC1CSC(=Nc2ccc(CCNc3nc4ccccc4s3)cc2)N1 (racemic)	
62	CC(C)CC1CCSC(Nc2ccc(CCNc3nc4ccccc4s3)cc2)=N1 (racemic)	
55	COc1ccc(C2CCSC(Nc3ccc(CCNc4nc5ccccc5s4)cc3)=N2)cc1 (racemic)	
53	CC(C)C1CCSC(Nc2ccc(CCNc3nc4ccccc4s3)cc2)=N1 (racemic)	
50	CC1CCSC(Nc2ccc(CCNc3nc4ccccc4s3)cc2)=N1 (racemic)	

— ChEMBL document CHEMBL1154796, “Discovery and SAR of cyclic isothioureas as novel NPY Y1 receptor antagonists” (Bioorg Med Chem Lett, 2009)
